Drawing on ChEMBL document CHEMBL1641579, “Synthesis and biological evaluation of 7-substituted-1-(3-bromophenylamino)isoquinoline-4-carbonitriles as inhibitors of myosin light chain kinase and epidermal growth factor receptor” (Bioorg Med Chem, 2011), this text covers Activity for three compounds.

A short description of assay [1]: Inhibition of CK2 assessed as residual activity at 10 uM. The gist of the method:
(§1)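 Kinase panel screen run as a radioactive activity assay at single compound concentration. Score reported as percent activity remaining relative to DMSO controls (100%).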

Assay [2] deals with Serine/threonine-protein kinase PAK 6 (Homo sapiens) (UniProt Q9NQU5). Description: Inhibition of PAK6 assessed as residual activity at 10 uM. Summed up: (§2)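 Panel screen by radioactive kinase assay at a single inhibitor concentration. Score is the percent activity remaining relative to DMSO controls (100%).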
Assay [3] addresses Homeodomain-interacting protein kinase 1 (Homo sapiens) (UniProt Q86Z02). Description: Inhibition of HIPK1 assessed as residual activity at 10 uM. Summed up: as §1
Assay [4] deals with T1, Inhibitor of nuclear factor kappa-B kinase subunit beta (Homo sapiens) (UniProt O14920).
T1 sequence (whole entry): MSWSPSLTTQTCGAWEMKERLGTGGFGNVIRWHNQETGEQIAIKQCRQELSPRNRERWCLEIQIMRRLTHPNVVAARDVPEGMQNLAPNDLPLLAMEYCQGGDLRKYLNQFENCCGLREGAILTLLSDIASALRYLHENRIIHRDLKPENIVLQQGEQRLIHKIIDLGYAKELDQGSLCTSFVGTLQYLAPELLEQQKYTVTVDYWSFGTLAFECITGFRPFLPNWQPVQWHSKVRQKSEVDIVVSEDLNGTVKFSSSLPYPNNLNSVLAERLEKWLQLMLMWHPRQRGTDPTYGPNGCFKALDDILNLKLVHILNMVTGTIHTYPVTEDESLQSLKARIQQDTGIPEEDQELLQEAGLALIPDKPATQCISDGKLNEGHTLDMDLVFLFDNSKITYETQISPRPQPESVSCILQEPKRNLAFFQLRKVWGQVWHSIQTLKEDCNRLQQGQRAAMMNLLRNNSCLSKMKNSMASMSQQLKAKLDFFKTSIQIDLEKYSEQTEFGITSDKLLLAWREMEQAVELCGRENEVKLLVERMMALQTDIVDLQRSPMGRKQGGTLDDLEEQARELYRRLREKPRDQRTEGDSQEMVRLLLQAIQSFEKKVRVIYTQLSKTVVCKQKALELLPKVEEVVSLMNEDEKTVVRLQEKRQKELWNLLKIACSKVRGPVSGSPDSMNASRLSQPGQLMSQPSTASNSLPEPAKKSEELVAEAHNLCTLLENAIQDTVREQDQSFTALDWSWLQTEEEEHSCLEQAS
Description: Inhibition of IKK-beta assessed as residual activity at 10 uM. The gist of the method: as §1

The target in assay [5] is T2, Aurora kinase A (Homo sapiens) (UniProt O14965).
T2 sequence (whole entry): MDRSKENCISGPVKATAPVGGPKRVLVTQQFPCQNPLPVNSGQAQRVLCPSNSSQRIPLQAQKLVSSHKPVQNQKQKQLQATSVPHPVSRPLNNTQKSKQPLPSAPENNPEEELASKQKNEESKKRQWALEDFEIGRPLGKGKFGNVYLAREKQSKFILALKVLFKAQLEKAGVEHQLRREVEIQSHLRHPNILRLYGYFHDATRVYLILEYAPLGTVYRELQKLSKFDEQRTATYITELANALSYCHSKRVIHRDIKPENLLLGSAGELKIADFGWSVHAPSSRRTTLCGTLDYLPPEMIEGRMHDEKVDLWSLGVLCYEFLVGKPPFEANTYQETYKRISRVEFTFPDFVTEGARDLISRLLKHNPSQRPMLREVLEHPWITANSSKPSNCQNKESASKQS
Description: Inhibition of aurora A assessed as residual activity at 10 uM. Summed up:
as §2

Assay [6] deals with Cyclin-dependent kinase 2/cyclin A (Homo sapiens) (UniProt P24941+P20248+P78396). Description: Inhibition of CDK2/CyclinA assessed as residual activity at 10 uM. The assay is classed as protein-complex assay. The gist of the method: as §1
In assay [7] the target is T3, Eukaryotic elongation factor 2 kinase (Homo sapiens) (UniProt O00418).
T3 sequence (whole entry): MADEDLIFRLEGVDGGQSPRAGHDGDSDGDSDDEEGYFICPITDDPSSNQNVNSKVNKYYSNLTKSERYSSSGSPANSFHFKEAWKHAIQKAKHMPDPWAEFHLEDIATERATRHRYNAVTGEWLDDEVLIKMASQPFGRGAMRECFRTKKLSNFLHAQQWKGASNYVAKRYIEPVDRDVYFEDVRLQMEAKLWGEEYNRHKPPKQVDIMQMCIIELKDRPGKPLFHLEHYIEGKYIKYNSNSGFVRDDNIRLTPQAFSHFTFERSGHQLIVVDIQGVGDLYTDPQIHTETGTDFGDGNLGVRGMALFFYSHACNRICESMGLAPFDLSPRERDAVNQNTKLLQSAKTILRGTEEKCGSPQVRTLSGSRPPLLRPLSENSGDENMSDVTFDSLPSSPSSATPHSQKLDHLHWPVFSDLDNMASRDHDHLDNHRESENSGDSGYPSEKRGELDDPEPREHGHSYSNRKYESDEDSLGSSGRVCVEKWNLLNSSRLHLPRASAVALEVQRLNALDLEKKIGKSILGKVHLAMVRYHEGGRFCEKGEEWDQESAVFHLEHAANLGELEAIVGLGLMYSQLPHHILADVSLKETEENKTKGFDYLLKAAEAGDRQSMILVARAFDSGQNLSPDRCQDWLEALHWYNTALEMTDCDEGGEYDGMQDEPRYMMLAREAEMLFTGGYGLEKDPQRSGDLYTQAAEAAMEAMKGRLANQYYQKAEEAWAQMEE
Description: Inhibition of EF2K assessed as residual activity at 10 uM. Summed up:
as §1

Assay [8] has as its target T4, Serine/threonine-protein kinase Nek2 (Homo sapiens) (UniProt P51955).
T4 sequence (whole entry): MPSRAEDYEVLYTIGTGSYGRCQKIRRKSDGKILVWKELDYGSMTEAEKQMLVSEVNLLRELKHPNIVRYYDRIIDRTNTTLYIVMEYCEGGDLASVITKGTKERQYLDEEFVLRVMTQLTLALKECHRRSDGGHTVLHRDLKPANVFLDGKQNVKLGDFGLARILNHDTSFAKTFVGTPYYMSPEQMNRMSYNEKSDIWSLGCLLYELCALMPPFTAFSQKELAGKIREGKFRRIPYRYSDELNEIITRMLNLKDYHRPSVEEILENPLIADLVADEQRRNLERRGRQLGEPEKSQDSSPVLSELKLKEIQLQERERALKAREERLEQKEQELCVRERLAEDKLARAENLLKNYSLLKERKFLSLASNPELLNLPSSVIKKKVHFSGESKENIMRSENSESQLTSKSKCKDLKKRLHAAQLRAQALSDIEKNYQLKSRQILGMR
Description: Inhibition of NEK2A assessed as residual activity at 10 uM. Summed up:
as §2

Homeodomain-interacting protein kinase 1 (Homo sapiens), sequence (Q86Z02 whole entry, looked up): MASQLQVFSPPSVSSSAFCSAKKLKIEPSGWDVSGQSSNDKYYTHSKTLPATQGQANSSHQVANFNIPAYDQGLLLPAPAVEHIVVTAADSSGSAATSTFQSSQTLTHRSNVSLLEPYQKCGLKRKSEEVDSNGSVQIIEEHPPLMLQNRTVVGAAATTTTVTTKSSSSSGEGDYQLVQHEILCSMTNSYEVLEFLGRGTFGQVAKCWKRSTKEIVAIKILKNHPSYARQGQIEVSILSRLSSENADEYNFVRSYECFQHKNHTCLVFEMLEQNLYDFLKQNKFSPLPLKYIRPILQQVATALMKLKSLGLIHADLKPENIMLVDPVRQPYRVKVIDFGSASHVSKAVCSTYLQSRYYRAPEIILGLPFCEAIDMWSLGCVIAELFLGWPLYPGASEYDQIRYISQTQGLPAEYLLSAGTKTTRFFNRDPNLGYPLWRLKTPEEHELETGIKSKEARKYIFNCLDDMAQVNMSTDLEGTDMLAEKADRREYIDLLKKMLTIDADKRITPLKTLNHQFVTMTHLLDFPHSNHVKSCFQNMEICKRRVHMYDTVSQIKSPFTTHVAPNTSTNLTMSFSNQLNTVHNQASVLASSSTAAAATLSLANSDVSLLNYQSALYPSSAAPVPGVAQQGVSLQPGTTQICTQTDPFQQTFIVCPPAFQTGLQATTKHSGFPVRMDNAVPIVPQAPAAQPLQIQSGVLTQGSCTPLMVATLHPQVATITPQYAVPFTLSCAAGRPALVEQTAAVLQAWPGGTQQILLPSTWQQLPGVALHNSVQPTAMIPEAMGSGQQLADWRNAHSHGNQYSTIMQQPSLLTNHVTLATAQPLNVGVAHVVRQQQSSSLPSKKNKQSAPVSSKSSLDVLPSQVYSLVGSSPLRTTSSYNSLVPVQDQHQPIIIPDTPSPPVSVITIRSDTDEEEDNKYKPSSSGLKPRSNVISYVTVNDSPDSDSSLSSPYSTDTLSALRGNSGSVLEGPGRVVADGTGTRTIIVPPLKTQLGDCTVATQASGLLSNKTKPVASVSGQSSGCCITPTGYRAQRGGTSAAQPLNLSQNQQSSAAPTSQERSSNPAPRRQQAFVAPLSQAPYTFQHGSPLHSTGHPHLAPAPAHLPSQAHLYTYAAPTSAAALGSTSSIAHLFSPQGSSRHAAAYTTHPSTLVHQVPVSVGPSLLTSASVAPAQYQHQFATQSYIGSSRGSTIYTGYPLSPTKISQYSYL
Cyclin-dependent kinase 2/cyclin A (Homo sapiens), sequence (P20248 whole entry, looked up, other chains not shown): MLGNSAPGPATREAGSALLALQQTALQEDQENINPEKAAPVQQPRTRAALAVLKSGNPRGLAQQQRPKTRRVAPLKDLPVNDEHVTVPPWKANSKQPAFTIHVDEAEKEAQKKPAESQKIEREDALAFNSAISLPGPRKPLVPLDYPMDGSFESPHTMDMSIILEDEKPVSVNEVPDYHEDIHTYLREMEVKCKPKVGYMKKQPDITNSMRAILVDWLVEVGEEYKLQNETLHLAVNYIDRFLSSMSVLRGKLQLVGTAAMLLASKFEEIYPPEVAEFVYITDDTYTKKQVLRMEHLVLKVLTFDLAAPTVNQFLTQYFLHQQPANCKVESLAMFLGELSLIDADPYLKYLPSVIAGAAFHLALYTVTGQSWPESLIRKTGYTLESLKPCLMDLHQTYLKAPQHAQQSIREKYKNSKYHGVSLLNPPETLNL
Cyclin-dependent kinase 2/cyclin A (Homo sapiens), sequence (P78396 whole entry, looked up, other chains not shown): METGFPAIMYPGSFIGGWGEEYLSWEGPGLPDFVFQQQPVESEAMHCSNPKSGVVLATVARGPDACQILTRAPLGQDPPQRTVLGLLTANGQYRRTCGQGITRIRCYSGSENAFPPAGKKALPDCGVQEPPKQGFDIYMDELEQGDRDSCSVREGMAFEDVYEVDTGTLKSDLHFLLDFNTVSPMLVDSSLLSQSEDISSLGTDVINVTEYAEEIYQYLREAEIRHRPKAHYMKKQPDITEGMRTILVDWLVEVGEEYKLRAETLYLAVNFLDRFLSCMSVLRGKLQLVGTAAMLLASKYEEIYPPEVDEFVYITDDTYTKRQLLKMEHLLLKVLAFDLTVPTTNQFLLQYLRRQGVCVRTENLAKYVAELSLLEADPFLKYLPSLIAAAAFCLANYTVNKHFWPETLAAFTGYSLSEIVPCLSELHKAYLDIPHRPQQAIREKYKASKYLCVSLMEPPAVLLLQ
Serine/threonine-protein kinase PAK 6 (Homo sapiens), sequence (Q9NQU5 whole entry, looked up): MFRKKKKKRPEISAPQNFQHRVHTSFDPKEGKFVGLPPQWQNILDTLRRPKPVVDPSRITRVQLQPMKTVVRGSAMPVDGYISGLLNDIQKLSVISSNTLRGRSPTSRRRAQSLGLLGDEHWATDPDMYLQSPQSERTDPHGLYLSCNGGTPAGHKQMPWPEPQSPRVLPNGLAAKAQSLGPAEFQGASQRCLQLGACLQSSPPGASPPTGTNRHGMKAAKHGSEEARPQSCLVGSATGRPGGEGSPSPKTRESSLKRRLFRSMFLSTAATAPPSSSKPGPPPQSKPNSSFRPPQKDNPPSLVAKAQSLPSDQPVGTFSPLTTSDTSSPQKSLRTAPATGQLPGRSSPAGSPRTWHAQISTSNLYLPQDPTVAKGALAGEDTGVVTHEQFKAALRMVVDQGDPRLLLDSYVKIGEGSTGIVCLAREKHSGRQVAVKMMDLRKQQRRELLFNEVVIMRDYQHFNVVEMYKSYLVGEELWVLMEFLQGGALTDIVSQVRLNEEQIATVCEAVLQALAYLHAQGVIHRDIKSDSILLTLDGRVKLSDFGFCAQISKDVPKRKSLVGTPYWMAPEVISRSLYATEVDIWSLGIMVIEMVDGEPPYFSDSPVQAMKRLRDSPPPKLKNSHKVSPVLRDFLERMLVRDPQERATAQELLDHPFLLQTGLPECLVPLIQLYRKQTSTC

On to `CN1CCN(CCC(=O)Nc2ccc3c(C#N)cnc(Nc4cccc(Br)c4)c3c2)CC1`, for which the Activity in assay [1] was 90%; in assay [2], 87%; in assay [3], 83%; in assay [4] it was 88%; in assay [5], 80%; in assay [6], 100%. The Activity in assay [7] amounted to 47%; in assay [8], 100%.

Take `CN(C)CCCC(=O)Nc1ccc2c(C#N)cnc(Nc3cccc(Br)c3)c2c1`: the Activity in assay [1] was 100%; in assay [2], 100%; in assay [3] it was 95%; in assay [4] it was 84%; in assay [5], 94%; in assay [6] it was 100%. The Activity in assay [7] is 78%; in assay [8], 100%.

Take `CN(C)C/C=C/C(=O)Nc1ccc2c(C#N)cnc(Nc3cccc(Br)c3)c2c1`: the Activity in assay [1] was 99%; in assay [2], 100%; in assay [3], 100%; in assay [4] it was 79%; in assay [5], 79%; in assay [6], 97%. The figures for the Activity in assay [7] and in assay [8] were 88% and 98%, respectively.
